Measured values of several laboratories.
Protocols differ between the studies behind these lines.
Target: Cyclin-dependent kinase 13 (CDK13, Homo sapiens, UniProt Q14004)

| Compound | test | setting | remaining binding [%] |
| --- | --- | --- | --- |
| CN(C)c1ncc(F)c(-c2cnn3ncccc23)n1 | binding | 1 µM | 96 |
| Nc1ncc2c(n1)-c1c([nH]c3ccc(C#CC4CC4)cc13)CCCC2 | binding, competition with immobilised ligand | 1 µM | 84 |
| O=C(Nc1cccnn1)N1CCC(=Cc2cccc(Oc3ccc(C(F)(F)F)cn3)c2)CC1 | cell-free assay, competition with immobilised ligand | 1 µM | 100 |
| Cc1cnc(Nc2ccc(C(=O)N3CCC(N4CCCC4)CC3)cc2)nc1-c1cc2ccccc2s1 | binding, competition with immobilised ligand | 1 µM | 50 |
| CCCCN(CCCC)C(=O)CN1C[C@H](c2cc(OC)c3c(c2)OCO3)[C@@H](C(=O)O)[C@@H]1CC(C)(C)CCC | cell-free assay, competition with immobilised ligand | 1 µM | 52.5 |
| O=C(Nc1c[nH]nc1C(=O)NC1CCNCC1)c1cc(F)cc(F)c1 | binding, competition with immobilised ligand | 1 µM | 100 |
| O=C(NCCCN1CCOCC1)c1ccc(Nc2nccc(-c3cc4ccccc4s3)n2)cc1 | binding, competition with immobilised ligand | 1 µM | 68 |
| COc1ncc2cc3ccccc3nc2c1C#N | cell-free assay, competition with immobilised ligand | 5 µM | 92 |
| COc1cnc(Nc2cccc(S(N)(=O)=O)c2)nc1N1CCN(c2ccccc2)C(=O)C1 | binding, competition with immobilised ligand | 1 µM | 94 |
| FC(F)(F)Oc1cccc(-c2cnc3ccc(-c4ccncc4)nn23)c1 | cell-free assay, competition with immobilised ligand | 5 µM | 99 |
| CN(CCCC(F)(F)F)c1nccc(-c2cnn3ncccc23)n1 | binding | 1 µM | 100 |
| Cc1c[nH]c2nccc(Oc3c(F)cc(Nc4cc(Cl)nc(N)n4)cc3F)c12 | cell-free assay, competition with immobilised ligand | 0.1 µM | 73 |
| N[C@H]1CCN(c2nccc(-c3cnn4ncccc34)n2)C1 | binding | 1 µM | 64 |
| CN(C)C(=O)Cn1cc(-c2nc([C@@](C)(c3ccc(-c4cnc(N)nc4)cc3)C3CC3)no2)cn1 | cell-free assay, competition with immobilised ligand | 1 µM | 83 |
| CN(C)c1nccc(-c2cnn3ncccc23)n1 | binding | 1 µM | 84 |
| CC(=O)C1=C(C)N(c2cccc(C(F)(F)F)c2)C(=O)N[C@@H]1c1ccc(C#N)nc1 | cell-free assay, competition with immobilised ligand | 1 µM | 100 |
| O=C(c1ccc(Nc2ncc(Cl)c(-c3cc4ccccc4s3)n2)cc1)N1CCC(N2CCCC2)CC1 | binding, competition with immobilised ligand | 1 µM | 36 |
| C[C@H]1CCN(c2nccc(-c3cnn4ncccc34)n2)C1 | binding | 1 µM | 84 |
